FXIIa inh – human FXIIa protease inhibitors, primary screen, biochemical, 1536-well | Coagulation factor XII (Homo sapiens), P00748 | purified FXIIa, Boc-QGR-AMC fluorogenic substrate, 2 h | inhibition, % at 5 µM | 0.3% of 220,000 active | AID 800, 2007; in the data active means inhibition above about 40%
FXIa inh 1536 – human FXIa protease inhibitors, primary screen, biochemical, 1536-well. purified FXIa, Boc-Glu-Ala-Arg-AMC fluorogenic substrate. 0.14% of 220,000 active. inhibition, % at 5 µM;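 active means inhibition of at least 40%; inactive means inhibition below 40%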;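 further: fluorescence of freed AMC excited at 355 nm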
Target sequence (P03951 19-387 limits assumed): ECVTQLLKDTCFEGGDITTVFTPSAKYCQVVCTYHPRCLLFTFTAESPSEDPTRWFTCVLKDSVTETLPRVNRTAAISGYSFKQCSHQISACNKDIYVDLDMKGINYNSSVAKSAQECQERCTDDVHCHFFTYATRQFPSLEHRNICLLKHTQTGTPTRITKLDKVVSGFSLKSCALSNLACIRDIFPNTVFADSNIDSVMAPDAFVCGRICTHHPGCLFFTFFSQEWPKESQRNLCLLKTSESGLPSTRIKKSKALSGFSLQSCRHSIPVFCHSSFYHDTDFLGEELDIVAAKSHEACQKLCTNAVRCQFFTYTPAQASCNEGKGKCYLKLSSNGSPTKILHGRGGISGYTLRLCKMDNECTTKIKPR
Target sequence (P03951 388-625 limits assumed): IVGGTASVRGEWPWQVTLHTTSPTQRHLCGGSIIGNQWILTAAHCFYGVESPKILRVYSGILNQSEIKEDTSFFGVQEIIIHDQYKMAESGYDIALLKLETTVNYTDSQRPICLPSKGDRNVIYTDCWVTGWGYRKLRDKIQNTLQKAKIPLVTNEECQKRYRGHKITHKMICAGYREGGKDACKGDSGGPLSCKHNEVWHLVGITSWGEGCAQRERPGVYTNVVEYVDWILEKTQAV
thrombin 1536 – human alpha-thrombin inhibitors, primary screen, counter-screen for coagulation protease inhibitor project, biochemical, 1536-well, fluorogenic AMC substrate | Boc-VPR-AMC fluorogenic substrate cleavage | Prothrombin (Homo sapiens), P00734 | 0.26% of 220,000 active | inhibition, % at 5 µM;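 active means inhibition at or above 40%; inactive means inhibition below 40%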
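Assay system: human alpha-thrombin enzyme. Reagent: Boc-VPR-AMC substrate, 15 µM final. Compound dosing: one concentration per compound, 5 µM, with 0.2% DMSO. Incubation: room-temperature reaction. Technique: AMC fluorescence, 355/460 nm. Measure: % inhibition relative to enzyme controls and enzyme-free blanks.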
KLK5 inh – human KLK5 protease inhibitors, primary screen, biochemical, 1536-well; Kallikrein-5 (Homo sapiens), Q9Y337; recombinant hK5, fluorogenic AMC substrate cleavage; inhibition, % at 5 µM; 0.59% of 210,000 active; AID 873, 2007;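 active means inhibition of 40% or more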
Calpain2 inh – inhibitors of pig calpain II, primary screen, biochemical, fluorogenic peptide substrate, 1536-well; purified calpain II, 30 min; 0.37% of 220,000 active; inhibition, % at 16 µM; AID 1236, 2008;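 active means inhibition above about 50%, limit read from the data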
Hits are given with their value. Hits are enriched below; roughly 1.4% of the tested compounds scored in any of these assays.

For O=C(c1ccco1)N1N=C(c2cccs2)CC1c1ccco1 (configuration not stated) the results were FXIIa inh inactive, FXIa inh 1536 inactive, thrombin 1536 inactive, KLK5 inh inactive and Calpain2 inh inactive.
`O=C(CN1C(=O)C2CC=CCC2C1=O)Nc1nnc(SCc2ccc(Cl)cc2)s1` (configuration not stated) gave FXIIa inh inactive, FXIa inh 1536 inactive, thrombin 1536 inactive, KLK5 inh inactive and Calpain2 inh inactive.
For CCN1CCN(C(=O)Nc2ccccc2OC)CC1 the results were FXIIa inh inactive, FXIa inh 1536 inactive, thrombin 1536 inactive, KLK5 inh 82.5 and Calpain2 inh inactive.
CSc1ccc(C(=O)/C=C/c2ccc(N)cc2)cc1 was read as FXIIa inh inactive, FXIa inh 1536 inactive, thrombin 1536 inactive, KLK5 inh 69 and Calpain2 inh inactive.
Screening COc1ccc(NC(=O)c2ccc(Cn3cc(Cl)cn3)cc2)cc1 returned FXIIa inh inactive, FXIa inh 1536 inactive, thrombin 1536 inactive, KLK5 inh inactive and Calpain2 inh inactive.
`CCOC(=O)N1CCN(C(=O)c2ccc(NC(=O)CC)cc2)CC1` gave FXIIa inh inactive, FXIa inh 1536 inactive, thrombin 1536 inactive, KLK5 inh inactive and Calpain2 inh inactive.
`COCCCNC(=O)CS(=O)(=O)Cc1nc(-c2cccc(OC)c2)oc1C` gave FXIIa inh inactive, FXIa inh 1536 inactive, thrombin 1536 inactive, KLK5 inh inactive and Calpain2 inh inactive.
`CCOc1ccccc1NC(=O)N1CCCC1C(=O)Nc1ccc(-n2cnnn2)c(C)c1` (configuration not stated) gave FXIIa inh inactive, FXIa inh 1536 inactive, thrombin 1536 inactive, KLK5 inh inactive and Calpain2 inh inactive.
Screening Cc1cccc(OCCn2c(-c3ccco3)nc3ccccc32)c1 returned FXIIa inh inactive, FXIa inh 1536 inactive, thrombin 1536 inactive, KLK5 inh 48.3 and Calpain2 inh inactive.
Screening CN(NC(=O)c1c(Cl)cccc1Cl)c1cccc(Cl)n1 returned FXIIa inh inactive, FXIa inh 1536 inactive, KLK5 inh inactive and Calpain2 inh inactive.
Screening COc1ccc(-c2cn(-c3ccc(C)cc3C)c(=O)[nH]2)cc1OC returned FXIIa inh inactive, FXIa inh 1536 inactive, thrombin 1536 inactive, KLK5 inh 49 and Calpain2 inh inactive.
`CN(C)c1ccc(NC(=O)c2ccc(Cn3cc([N+](=O)[O-])cn3)cc2)cc1` gave FXIIa inh inactive, FXIa inh 1536 inactive, thrombin 1536 97, KLK5 inh inactive and Calpain2 inh inactive.
CC(C)[C@H](NC(=O)[C@H](CCCN=C(N)N)NC(=O)NC(Cc1ccccc1)C(=O)O)C(=O)NC(C=O)CCCN=C(N)N (some centres not stated) was read as FXIIa inh 47, FXIa inh 1536 43, thrombin 1536 inactive, KLK5 inh inactive and Calpain2 inh 51.
C=C(C)CNC(=S)N/N=C/c1ccc([N+](=O)[O-])cc1 was read as FXIIa inh inactive, FXIa inh 1536 inactive, thrombin 1536 inactive, KLK5 inh inactive and Calpain2 inh inactive.
For COCCn1c(N)c(S(=O)(=O)c2cccs2)c2nc3ccccc3nc21 the results were FXIIa inh inactive, FXIa inh 1536 inactive, thrombin 1536 inactive, KLK5 inh inactive and Calpain2 inh inactive.
For O=C1CC2C(CC(OC(=O)c3ccc(-c4ccccc4)cc3)C2CO)O1 (configuration not stated) the results were FXIIa inh inactive, FXIa inh 1536 inactive, thrombin 1536 inactive, KLK5 inh inactive and Calpain2 inh inactive.
For O=C(NCc1ccncc1)c1ccc(Br)o1 the results were FXIIa inh 41, FXIa inh 1536 inactive, thrombin 1536 inactive, KLK5 inh inactive and Calpain2 inh inactive.
Screening Cc1cccc(N2CCN(C(=O)c3cc4c(=O)n(C)c5ccccc5c4n3C)CC2C)c1 (configuration not stated) returned FXIa inh 1536 inactive, thrombin 1536 inactive, KLK5 inh 41.2 and Calpain2 inh inactive.
COc1ccc(CCNC(=O)Cn2nnc(-c3ccc(N4CCOCC4)cc3)n2)cc1OC was read as FXIIa inh inactive, FXIa inh 1536 inactive, thrombin 1536 inactive, KLK5 inh 126 and Calpain2 inh inactive.
`COc1ccc(NC(=S)N(CCCN2CCOCC2)C(C)c2cc3cccc(OC)c3o2)cc1` (configuration not stated) gave FXIIa inh inactive, FXIa inh 1536 inactive, thrombin 1536 inactive, KLK5 inh inactive and Calpain2 inh inactive.
Screening O=C(c1ccco1)n1nc(-c2cccnc2)nc1NCc1ccco1 returned FXIIa inh inactive, FXIa inh 1536 inactive, thrombin 1536 96.3, KLK5 inh inactive and Calpain2 inh inactive.
COc1ccc(N2C(=O)N(Cc3cccc(F)c3)c3ccccc3S2(=O)=O)cc1 was read as FXIIa inh inactive, FXIa inh 1536 inactive, thrombin 1536 inactive, KLK5 inh inactive and Calpain2 inh 63.
Screening COC(=O)CCCCCC(CCC(=O)OC)NC(C)=O (configuration not stated) returned FXIIa inh inactive, FXIa inh 1536 inactive, thrombin 1536 inactive, KLK5 inh 51 and Calpain2 inh inactive.
`CCC(C)NC(=O)CNC(=S)N(Cc1ccccc1)Cc1cccnc1` (configuration not stated) gave FXIIa inh inactive, FXIa inh 1536 inactive, thrombin 1536 inactive, KLK5 inh inactive and Calpain2 inh inactive.
Screening COc1cc(NC(=O)c2cc3nc(C4CC4)cc(C(F)(F)F)n3n2)c(OC)cc1Cl returned FXIIa inh 46, FXIa inh 1536 inactive, thrombin 1536 inactive, KLK5 inh inactive and Calpain2 inh inactive.
CCSc1nnc(NC(=O)c2ccco2)s1 was read as FXIIa inh inactive, FXIa inh 1536 inactive, thrombin 1536 43.8, KLK5 inh inactive and Calpain2 inh inactive.
`CC(C)c1cc(C(=O)Nc2cccc(Cl)c2)no1` gave FXIIa inh inactive, FXIa inh 1536 inactive, thrombin 1536 inactive, KLK5 inh inactive and Calpain2 inh inactive.
For CC(=O)NC(Cc1cccc(F)c1)C(=O)NC1CCN(C(=O)c2ccc(C)cc2)CC1 (configuration not stated) the results were FXIIa inh inactive, FXIa inh 1536 inactive, thrombin 1536 inactive, KLK5 inh inactive and Calpain2 inh inactive.
For CCN(CC)c1ccc(/C=N/NS(=O)(=O)c2cccc([N+](=O)[O-])c2)cc1 the results were FXIIa inh 52, FXIa inh 1536 inactive, thrombin 1536 inactive, KLK5 inh inactive and Calpain2 inh inactive.
`CC(=O)Nc1nc2n(n1)C(c1ccc(F)cc1)C=C(c1ccccc1)N2` (configuration not stated) gave FXIIa inh inactive, FXIa inh 1536 inactive, thrombin 1536 inactive, KLK5 inh inactive and Calpain2 inh inactive.
Cc1cccc(OCCC(=O)Nc2ccc(C)c(S(=O)(=O)N3CCCCC3)c2)c1 was read as FXIIa inh inactive, FXIa inh 1536 inactive, thrombin 1536 inactive, KLK5 inh inactive and Calpain2 inh 55.
Cc1cccc(OCC(O)CN2CC3(C)CC2CC(C)(C)C3)c1 (configuration not stated) was read as FXIIa inh inactive, FXIa inh 1536 64.0, thrombin 1536 inactive, KLK5 inh inactive and Calpain2 inh inactive.

Screens as filed in PubChem BioAssay.
